# High-throughput results as filed in PubChem BioAssay.
# IDH1 mut inh: blocks human IDH1 R132H reductase activity | diaphorase/resazurin fluorescence, 60 min | inhibition, % at 10 µM | 70,000 tested, 0.18% active | AID 624101; in the data active = inhibition above about 34%; inconclusive = no clear call, values can overlap the other calls; inactive = below about 11%;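 note: 0% = DMSO and 100% = no enzyme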
# GASC1 inh: inhibitors of human demethylase GASC-1 KDM4C; Q9H3R0; GST-KDM4C 2-372, H3K9me3 peptide, LANCE TR-FRET; inhibition, % at 12.5 µM; 96,000 tested, 0.15% active; AID 720574;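 active = mean replicate inhibition above about 25%, with at least 55% of replicates also reaching it, limit read from the data, passing the limit was not always enough; inconclusive = only one of those two conditions met; inactive = neither condition met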
# Target sequence (Q9H3R0 2-372 limits assumed): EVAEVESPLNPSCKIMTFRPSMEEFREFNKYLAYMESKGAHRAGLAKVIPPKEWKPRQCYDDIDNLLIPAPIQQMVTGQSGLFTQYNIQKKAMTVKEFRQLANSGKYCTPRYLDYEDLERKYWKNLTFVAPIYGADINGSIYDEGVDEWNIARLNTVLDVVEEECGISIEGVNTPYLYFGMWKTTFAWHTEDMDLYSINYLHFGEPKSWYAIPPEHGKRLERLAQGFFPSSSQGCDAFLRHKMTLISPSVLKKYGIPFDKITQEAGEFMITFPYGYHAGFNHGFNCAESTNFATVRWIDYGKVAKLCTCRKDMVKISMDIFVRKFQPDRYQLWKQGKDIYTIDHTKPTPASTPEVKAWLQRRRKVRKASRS
#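 Material: GST-tagged GASC-1 (JMJD2C) catalytic fragment, aa 2-372 / Quantity: enzyme final amount 10 nM / Medium: HEPES buffer, pH 7.5, plus ascorbate / Doses: one test concentration per compound / Incubation: 30 min reaction, 60 min detection, RT / Measured by: LANCE TR-FRET / Read-out: inhibition from TR-FRET ratio decrease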
# T cruzi growth-1: T. cruzi proliferation inhibition; inhibition, % at 8.34 µM; 77,000 tested, 5.9% active; T. cruzi beta-gal in NIH3T3, GalScreen luminescence, 90 h;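 active = mean inhibition above about 93%, with at least 55% of replicates each passing it, limit read from the data, passing the limit was not always enough; inconclusive = only one of those two conditions holds; inactive = neither condition holds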
# T cruzi growth-2: inhibitors of T. cruzi proliferation; shares compounds with T cruzi growth-1; T. cruzi beta-gal in NIH3T3, GalScreen luminescence, 90 h; inhibition, % at 8.35 µM; 5,600 tested, 72% active;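 active = mean replicate inhibition above about 95% and at least 55% of replicates individually reaching it, limit read from the data; inconclusive = only one of the two criteria is met; inactive = neither criterion is met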
# T cruzi growth-3: inhibitors of T. cruzi proliferation | shares compounds with T cruzi growth-1 | T. cruzi beta-gal in NIH3T3, GalScreen luminescence, 90 h | inhibition, % at 2.09 µM | 5,600 tested, 21% active | AID 651740;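 active = mean inhibition above about 95%, with at least 55% of replicates also reaching it, limit read from the data; inconclusive = meets just one of the two conditions; inactive = meets neither condition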;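 note: plate controls were neutral control median for no effect and positive control median for full effect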
# 3T3 cytotox: kills mouse NIH/3T3 fibroblasts. NIH/3T3 viability, CellTiter-Glo ATP luminescence, 90 h. shares compounds with T cruzi growth-1. AID 651742. cytotoxicity (signal decrease), % at 8.35 µM. 5,600 tested, 14% active;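 active = mean signal decrease across replicates above about 35% based on untreated-well scatter, with enough replicates individually passing, limit read from the data; inconclusive = no rule stated though some were filed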;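 note: 0% = median of neutral control wells and 100% = median of positive control wells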
# 3T3 cytotox 2: NIH/3T3 (mouse) viability loss; 5,600 tested, 56% active; NIH/3T3 viability, CellTiter-Glo ATP luminescence, 90 h; shares compounds with T cruzi growth-1; inhibition, % at 24.9 µM;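 active = mean loss of cell viability signal at or above a set limit, and enough replicates individually reaching it; inconclusive = meets only the mean limit or only the replicate share; inactive = meets neither condition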;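 note: 0% = median of neutral control wells and 100% = median of positive control wells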
# * hit, by the source's call; ? = inconclusive; . = not tested or not shown. The entries come from a sample that favours hits as a whole.
SMILES,IDH1 mut inh,GASC1 inh,T cruzi growth-1,T cruzi growth-2,T cruzi growth-3,3T3 cytotox,3T3 cytotox 2
C[C@@H]1CN([C@H](C)CO)S(=O)(=O)c2ccc(C3=CCCC3)cc2O[C@H]1CN(C)Cc1ccncc1,2,-1,115*,98*,104*,68*,76*
COc1cccc(C(=O)NCCN=C2NS(=O)(=O)c3ccccc32)c1,-1,.,.,.,.,.,.
COc1cccc(S(=O)(=O)N(C)C[C@@H]2Oc3cc(Br)ccc3S(=O)(=O)N([C@@H](C)CO)C[C@@H]2C)c1,.,-2,.,.,.,.,.
C[C@@H]1CCCCO[C@H](CN(C)C(=O)C2CCCCC2)[C@@H](C)CN([C@H](C)CO)C(=O)c2cc(NS(=O)(=O)c3ccc(Cl)cc3)ccc2O1,.,0,60,.,.,.,.
Nc1cc(=O)[nH]c(SCC(=O)Nc2ccc(Br)cc2Cl)n1,0,.,.,.,.,.,.
CCCC#Cc1ccc2c(c1)O[C@H](CN(C)C(=O)c1ccccc1)[C@H](C)CN([C@@H](C)CO)S2(=O)=O,-2,-1,96*,102*,77,-3,26*
C[C@H](CO)N1C[C@H](C)[C@H](CN(C)Cc2ccncc2)Oc2c(NC(=O)c3ccncc3)cccc2C1=O,-1,0,50,.,.,.,.
Cc1ccc(NS(=O)(=O)c2ccc(NS(=O)(=O)c3ccc4c(c3)OCCO4)cc2)c(C)c1,0,.,.,.,.,.,.
CCCC#Cc1cnc2c(c1)C(=O)N([C@H](C)CO)C[C@@H](C)[C@H](CN(C)Cc1cccnc1)O2,0,0,7,.,.,.,.
C[C@H]1CN([C@@H](C)CO)S(=O)(=O)c2ccc(C#Cc3ccccn3)cc2O[C@H]1CN(C)CC1CC1,0,-1,20,.,.,.,.
Cc1ccccc1-c1ccc([C@@H]2[C@@H](CO)N3CCCCN(S(=O)(=O)c4ccc(F)cc4)C[C@@H]23)cc1,.,-1,108*,109*,82,30,81*
CN(C)CC(=O)N1[C@@H](C#N)[C@H](c2ccc(C#CC3CC3)cc2)[C@@H]1CO,.,0,96*,97*,45,-19,-10
O=S(=O)(c1ccccc1)N1CCCCN2[C@H](CO)[C@H](c3ccc(C#Cc4ccccc4)cc3)[C@@H]2C1,.,-2,38,.,.,.,.
COc1ccccc1C#Cc1ccc([C@H]2[C@@H](CO)N3CCCCN(C(=O)C4CC4)C[C@@H]23)cc1,.,.,110*,104*,65,57*,47*
COc1cccc(NC(=O)N(C)C[C@@H]2Oc3cc(/C=C/c4ccccc4)ccc3S(=O)(=O)N([C@H](C)CO)C[C@H]2C)c1,2,-1,.,.,.,.,.
COc1ccc(CN(C)C[C@H]2Oc3ccc(NS(=O)(=O)c4ccc(Cl)cc4)cc3CC(=O)N([C@H](C)CO)C[C@H]2C)cc1,0,-1,86,.,.,.,.
Cc1ccc(NC(=O)CCn2cnc3ccccc3c2=O)cc1C,1,.,.,.,.,.,.
COC(=O)COc1ccc2c(=O)c(Oc3cnn(-c4ccccc4)c3)c(C(F)(F)F)oc2c1C,2,.,.,.,.,.,.
C[C@@H]1CN([C@H](C)CO)C(=O)c2cc(NC(=O)c3ccncc3)ccc2O[C@@H](C)CCCCO[C@H]1CN(C)Cc1ccccc1,2,0,98*,59,-33,-5,1
CCNC(=O)[C@H]1[C@H](CO)[C@H]2Cn3c(ccc(-c4ccccc4)c3=O)[C@H]2N1Cc1ccccc1,.,3,52,.,.,.,.
COc1ccc(S(=O)(=O)N(C)C[C@@H]2OCCCC[C@@H](C)Oc3ccc(NC(=O)Nc4ccccc4)cc3C(=O)N([C@@H](C)CO)C[C@H]2C)cc1,-1,-1,?,111*,67,-3,5
C[C@H]1CN([C@@H](C)CO)C(=O)c2c(c3ccccc3n2C)-c2ccccc2CO[C@H]1CN(C)Cc1cccnc1,7,3,?,88,27,37*,63*
C[C@@H]1CCCCO[C@@H](CN(C)Cc2ccc(C(F)(F)F)cc2)[C@@H](C)CN([C@H](C)CO)C(=O)c2cc(NC(=O)Nc3ccc(F)cc3)ccc2O1,.,-1,102*,101*,72,11,25
O=C1c2ccccc2C(=O)N1CCSc1nnnn1-c1ccccc1,0,.,.,.,.,.,.
CN1C(=O)c2cc(NC(=O)c3cnccn3)ccc2OC[C@H]2O[C@@H](CC(=O)N[C@@H]3CCN(Cc4ccccc4)C3)CC[C@@H]21,.,3,.,.,.,.,.
